Data set [1] has as its system Rattus norvegicus. Description: Antiinflammatory activity in albino rat assessed as inhibition of carrageenan-induced paw edema at 100 mg/kg, po administered 30 mins prior to challenge measured after 4 hrs relative to untreated control. Type of data set: functional. The gist of the method: (§1)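 Adult male albino rats (120–140 g), groups of four, fasted 24 h with water allowed. Test compound suspended in 0.5% w/v CMC in water, given orally at 100 mg/kg; controls received CMC alone. After 30 min, 0.1 mL of 1% carrageenan in saline injected subplantar into right hind paw, saline into left. Paw thickness measured by caliper; % inhibition = [(VR−VL)control − (VR−VL)treated]/(VR−VL)control ×100; one-way ANOVA versus control.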

Data set [2] has as its system Rattus norvegicus. Description: Antiinflammatory activity in albino rat assessed as inhibition of carrageenan-induced paw edema at 100 mg/kg, po administered 30 mins prior to challenge measured after 2 hrs relative to untreated control. Type of data set: functional. In a few lines: as §1
The subject of data set [3] is Rattus norvegicus. Put plainly: Antiinflammatory activity in albino rat assessed as inhibition of carrageenan-induced paw edema at 100 mg/kg, po administered 30 mins prior to challenge measured after 1 hr relative to untreated control. Type of data set: functional. The gist of the method:
as §1

Data set [4] relates to Rattus norvegicus. Put plainly: Antiinflammatory activity in albino rat assessed as inhibition of carrageenan-induced paw edema at 100 mg/kg, po administered 30 mins prior to challenge measured after 5 hrs relative to untreated control. It counts as functional. The gist of the method:
as §1

The subject of data set [5] is Rattus norvegicus. Description: Antiinflammatory activity in albino rat assessed as inhibition of carrageenan-induced paw edema at 100 mg/kg, po administered 30 mins prior to challenge measured after 3 hrs relative to untreated control. Type of data set: functional. In a few lines:
as §1

The subject of data set [6] is Rattus norvegicus. Description: Gastric toxicity in albino rat assessed as ulcer index at 100 mg/kg, po after 5 hrs. Type of data set: organism-based. Particulars: in vivo; call rule not given here. Also noted: dose 100 mg/kg, route oral. In a few lines: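 Rats dosed orally at 100 mg/kg in 0.5% CMC (n = 4). Stomach lesions counted and graded by area: level I <1 mm², II 1–3 mm², III >3 mm². Ulcer index = 1×(level I count) + 2×(level II) + 3×(level III). Mean ± SEM; one-way ANOVA versus control.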

A short description of data set [7]: Induction of nitric oxide release at 0.1 mM after 6 hrs in phosphate buffer at pH 7.4 by Griess assay. It counts as physicochemical. The following applies: pH 7.4, 6 h, 100 µM. In a few lines: (§2)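 Compound at a final 10^-4 M with 0.5 mM N-acetylcysteine in phosphate buffer pH 7.4 at 37 °C. Reaction mixture treated with Griess reagent (sulfanilamide, N-naphthylethylenediamine, phosphoric acid), 10 min at room temperature, absorbance read at 546 nm. Sodium nitrite standards (10–80 nmol/mL) used for calibration. NO reported as mol/mol, n = 4 reaction mixtures.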

The nature of data set [8]: Induction of nitric oxide release at 0.1 mM after 5 hrs in phosphate buffer at pH 7.4 by Griess assay. It counts as physicochemical. The following applies: pH 7.4, 5 h, 100 µM. The gist of the method: as §2
The nature of data set [9]: Induction of nitric oxide release at 0.1 mM in 0.1 N HCl buffer at pH 1.0 by Griess assay. Particulars: pH 1, 100 µM. Type of data set: physicochemical. In a few lines:
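Griess procedure as at neutral pH, but in 0.1 N HCl pH 1 in place of phosphate buffer. Compound at a final 10^-4 M with N-acetylcysteine, 37 °C. Absorbance read at 546 nm against sodium nitrite standards (10–80 nmol/mL). Release expressed relative to a theoretical 1 mol NO/mol compound.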

Data set [10] is described as follows: Induction of nitric oxide release at 0.1 mM after 4 hrs in phosphate buffer at pH 7.4 by Griess assay. Particulars: pH 7.4, 4 h, 100 µM. It counts as physicochemical. In a few lines: as §2
For data set [11], the system named is Rattus norvegicus. Description: Antiinflammatory activity in albino rat assessed as inhibition of carrageenan-induced paw edema at 100 mg/kg, po administered 30 mins prior to challenge measured after 3 hrs relative to indomethacin. It counts as functional. Also noted: scale not given: the % may be the effect or the level left. The gist of the method:
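Carrageenan paw edema in male albino rats (120–140 g, n = 4, fasted 24 h), compound 100 mg/kg po in 0.5% CMC 30 min before subplantar 1% carrageenan (0.1 mL). Percent edema inhibition at the stated hour from right minus left paw thickness versus the CMC control, then expressed as a percentage of the indomethacin (100 mg/kg) response at the same time.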

Data set [12] can be described thus: Induction of nitric oxide release at 0.1 mM after 1 hr in phosphate buffer at pH 7.4 by Griess assay. The following applies: pH 7.4, 1 h, 100 µM. Type of data set: physicochemical. In a few lines: as §2
Data set [13] in a line: Induction of nitric oxide release at 0.1 mM after 2 hrs in phosphate buffer at pH 7.4 by Griess assay. Type of data set: physicochemical. The following applies: pH 7.4, 2 h, 100 µM. The gist of the method: as §2
Data set [14] can be described thus: Induction of nitric oxide release at 0.1 mM after 3 hrs in phosphate buffer at pH 7.4 by Griess assay. The following applies: pH 7.4, 3 h, 100 µM. It counts as physicochemical. The gist of the method: as §2

The structures appear in SMILES notation.

`Nc1ccc(C(=O)/C=C/c2ccc(Cl)cc2)cc1`: the inhibition in vivo at 100 mg/kg with Rattus norvegicus [1] is 58%; in the data set with Rattus norvegicus [2] it was 50%; with Rattus norvegicus [3], 41%; in the data set with Rattus norvegicus [4], 54%; in the data set with Rattus norvegicus [5], 60%. In the data set on Rattus norvegicus [6], the UI amounted to 18.

Take `Nc1ccc(C(=O)/C=C/c2ccc3c(c2)OCO3)cc1`: the inhibition in vivo at 100 mg/kg stood at 50% with Rattus norvegicus [1]; 44% in the data set with Rattus norvegicus [2]; 32% with Rattus norvegicus [3]; 47% in the data set with Rattus norvegicus [4]; 55% in the data set on Rattus norvegicus [5]. For the same molecule, the UI with Rattus norvegicus [6] is 20.

For the molecule `Nc1ccc(C(=O)/C=C/c2ccco2)cc1`, the inhibition in vivo at 100 mg/kg in the data set with Rattus norvegicus [1] came to 33%; with Rattus norvegicus [2] it was 38%; in the data set on Rattus norvegicus [3], 33%; with Rattus norvegicus [4], 30%; with Rattus norvegicus [5], 42%. For the same molecule, in the data set on Rattus norvegicus [6], the UI is recorded as 29.

Turning to `COc1ccc(/C=C/C(=O)c2ccc(NC(=O)CBr)cc2)cc1`, the inhibition in vivo at 100 mg/kg with Rattus norvegicus [1] worked out at 41%; with Rattus norvegicus [2], 42%; with Rattus norvegicus [3], 37%; in the data set with Rattus norvegicus [4], 34%; with Rattus norvegicus [5], 46%. The UI in the data set with Rattus norvegicus [6] was determined as 28.

As for `O=C(CBr)Nc1ccc(C(=O)/C=C/c2ccc3c(c2)OCO3)cc1`, the inhibition in vivo at 100 mg/kg came to 48% with Rattus norvegicus [1]; 45% with Rattus norvegicus [2]; 40% in the data set with Rattus norvegicus [3]; 46% in the data set on Rattus norvegicus [4]; 53% with Rattus norvegicus [5]. In addition, the UI with Rattus norvegicus [6] stood at 24.

As for `O=C(CBr)Nc1ccc(C(=O)/C=C/c2ccco2)cc1`, the inhibition in vivo at 100 mg/kg with Rattus norvegicus [1] was found to be 33%; in the data set with Rattus norvegicus [2], 37%; in the data set on Rattus norvegicus [3], 30%; with Rattus norvegicus [4], 25%; in the data set on Rattus norvegicus [5], 41%. Besides, the UI in the data set on Rattus norvegicus [6] turned out to be 25.8.

For the molecule `CC(Br)C(=O)Nc1ccc(C(=O)/C=C/c2ccc(Cl)cc2)cc1` (configuration not stated), the inhibition in vivo at 100 mg/kg in the data set with Rattus norvegicus [1] turned out to be 54%; in the data set with Rattus norvegicus [2], 45%; in the data set with Rattus norvegicus [3] it was 39%; in the data set on Rattus norvegicus [4] it was 50%; with Rattus norvegicus [5], 59%. In addition, the UI in the data set with Rattus norvegicus [6] stood at 16.7.

`COc1ccc(/C=C/C(=O)c2ccc(NC(=O)C(C)Br)cc2)cc1` (configuration not stated): the inhibition in vivo at 100 mg/kg with Rattus norvegicus [1] stood at 38%; in the data set with Rattus norvegicus [2], 40%; in the data set with Rattus norvegicus [3], 39%; with Rattus norvegicus [4] it was 31%; in the data set on Rattus norvegicus [5] it was 40%. Moreover, in the data set on Rattus norvegicus [6], the UI came to 30.1.

With `CC(Br)C(=O)Nc1ccc(C(=O)/C=C/c2ccc3c(c2)OCO3)cc1` (configuration not stated), the inhibition in vivo at 100 mg/kg in the data set on Rattus norvegicus [1] is 53%; with Rattus norvegicus [2], 43%; in the data set with Rattus norvegicus [3], 37%; with Rattus norvegicus [4] it was 50%; in the data set with Rattus norvegicus [5] it was 56%. Further, the UI with Rattus norvegicus [6] was determined as 18.

Take `CC(Br)C(=O)Nc1ccc(C(=O)/C=C/c2ccco2)cc1` (configuration not stated): the inhibition in vivo at 100 mg/kg with Rattus norvegicus [1] is 36%; in the data set with Rattus norvegicus [2], 37%; in the data set with Rattus norvegicus [3] it was 30%; with Rattus norvegicus [4], 34%; in the data set on Rattus norvegicus [5], 42%. Further, the UI with Rattus norvegicus [6] is listed as 25.3.

Regarding `CC(=O)c1ccc(OCC(=O)Nc2ccc(C(=O)/C=C/c3ccc(Cl)cc3)cc2)cc1`, the inhibition in vivo at 100 mg/kg in the data set on Rattus norvegicus [1] is 58%; with Rattus norvegicus [2] it was 52%; in the data set on Rattus norvegicus [3], 43%; with Rattus norvegicus [4], 55%; in the data set on Rattus norvegicus [5], 61%. Also, in the data set with Rattus norvegicus [6], the UI was 8.1.

`COc1ccc(/C=C/C(=O)c2ccc(NC(=O)COc3ccc(C(C)=O)cc3)cc2)cc1`: the inhibition in vivo at 100 mg/kg in the data set with Rattus norvegicus [1] turned out to be 33%; with Rattus norvegicus [2] it was 35%; in the data set with Rattus norvegicus [3] it was 28%; in the data set with Rattus norvegicus [4], 30%; with Rattus norvegicus [5], 42%. Moreover, the UI in the data set with Rattus norvegicus [6] stood at 6.

`CC(=O)c1ccc(OCC(=O)Nc2ccc(C(=O)/C=C/c3ccco3)cc2)cc1`: the inhibition in vivo at 100 mg/kg came to 39% in the data set on Rattus norvegicus [1]; 32% with Rattus norvegicus [2]; 28% in the data set with Rattus norvegicus [3]; 36% in the data set on Rattus norvegicus [4]; 45% in the data set on Rattus norvegicus [5]. Besides, the UI with Rattus norvegicus [6] came to 5.

For the molecule `C/C(=N/O)c1ccc(OCC(=O)Nc2ccc(C(=O)/C=C/c3ccco3)cc2)cc1`, the inhibition in vivo at 100 mg/kg in the data set on Rattus norvegicus [1] turned out to be 48%; with Rattus norvegicus [2], 44%; with Rattus norvegicus [3], 36%; in the data set on Rattus norvegicus [4], 42%; in the data set on Rattus norvegicus [5], 49%. Besides, the Activity in data set [7] is 0.13 mol/mol; in data set [8] it was 0.14 mol/mol; in [9], “Not Active”; in data set [10], 0.28 mol/mol; in the data set with Rattus norvegicus [11] it was 64%; in data set [12], 0.1 mol/mol. The Activity in data set [13] and in data set [14] was 0.12 mol/mol each time. The UI with Rattus norvegicus [6] is 4.8.

Consider `COc1ccc(/C=C/C(=O)c2ccc(NC(=O)COCc3c(-c4ccccc4)no[n+]3[O-])cc2)cc1`, for which the inhibition in vivo at 100 mg/kg in the data set with Rattus norvegicus [1] came out at 55%; in the data set with Rattus norvegicus [2] it was 42%; in the data set on Rattus norvegicus [3], 30%; in the data set on Rattus norvegicus [4] it was 49%; in the data set on Rattus norvegicus [5], 56%. Besides, the Activity was 0.3 mol/mol in [7]; 0.52 mol/mol in [8]; “Not Active” in [9]; 0.482 mol/mol in data set [10]; 73% with Rattus norvegicus [11]; 0.11 mol/mol in data set [12]. In addition, the results for the Activity in data set [13] and in [14] were 0.27 mol/mol and 0.47 mol/mol, respectively. In the data set on Rattus norvegicus [6], the UI came out at 2.

On to `O=C(COCc1c(-c2ccccc2)no[n+]1[O-])Nc1ccc(C(=O)/C=C/c2ccco2)cc1`, for which the inhibition in vivo at 100 mg/kg in the data set with Rattus norvegicus [1] came to 58%; with Rattus norvegicus [2], 45%; with Rattus norvegicus [3] it was 30%; with Rattus norvegicus [4] it was 49%; in the data set with Rattus norvegicus [5], 59%. Moreover, the Activity in data set [7] was 0.54 mol/mol; in data set [8], 0.65 mol/mol; in data set [9], “Not Active”; in data set [10] it was 0.499 mol/mol; in the data set on Rattus norvegicus [11], 76%; in data set [12], 0.16 mol/mol. Besides, the Activity is reported as 0.23 mol/mol in data set [13] and 0.4 mol/mol in [14]. Besides, the UI in the data set on Rattus norvegicus [6] stood at 2.5.

In the case of `COc1ccc(/C=C/C(=O)c2ccc(N)cc2)cc1`, the inhibition in vivo at 100 mg/kg in the data set with Rattus norvegicus [1] worked out at 48%; in the data set with Rattus norvegicus [2], 48%; in the data set on Rattus norvegicus [3], 42%; in the data set on Rattus norvegicus [4] it was 40%; in the data set on Rattus norvegicus [5], 51%. For the same molecule, the UI with Rattus norvegicus [6] is 22.5.

Regarding `[O-][n+]1onc(-c2ccccc2)c1CO`, the UI in the data set with Rattus norvegicus [6] is given as 1.5.
